From PubChem
M1 antag: blocks the rat M1 muscarinic receptor response to acetylcholine. P08482. CHO-M1 cells, Fluo-4 calcium, ACh EC80 antagonist mode; active compounds read low. B-score at 10 µM. 3.4% of 64,000 active;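 active = calcium fluorescence response, raw or row-and-column corrected B-score, differing from the plate sample mean either way at a set confidence level, mostly lower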
Target sequence (P08482 whole entry, looked up): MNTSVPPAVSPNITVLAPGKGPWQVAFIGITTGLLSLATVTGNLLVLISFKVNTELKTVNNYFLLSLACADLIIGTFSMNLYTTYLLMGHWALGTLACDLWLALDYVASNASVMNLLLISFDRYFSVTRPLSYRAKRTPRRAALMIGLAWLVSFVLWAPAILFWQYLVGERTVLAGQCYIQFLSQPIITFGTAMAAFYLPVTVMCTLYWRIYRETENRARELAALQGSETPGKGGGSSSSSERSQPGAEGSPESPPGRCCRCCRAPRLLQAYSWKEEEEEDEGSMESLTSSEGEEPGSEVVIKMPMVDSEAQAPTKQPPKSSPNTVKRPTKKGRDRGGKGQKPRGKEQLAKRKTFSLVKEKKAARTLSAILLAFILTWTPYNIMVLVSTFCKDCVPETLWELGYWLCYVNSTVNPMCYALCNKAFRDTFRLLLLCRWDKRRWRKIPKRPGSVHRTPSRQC
Hsp90 inh: displaces geldanamycin probe from tumor Hsp90; P07900; NCI-N417 lysate Hsp90, Cy3B-geldanamycin FP displacement; inhibition, % at 30 µM; 0.35% of 64,000 active; AID 429;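 active = inhibition above 50%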;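 also: 0% = tracer plus lysate wells and 100% = tracer alone without lysate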
BAP1 block: blocks human BAP1 ubiquitin-AMC hydrolysis; calls only at 20 µM; 0.48% of 72,000 active; recombinant BAP1, Ub-AMC hydrolysis fluorescence kinetic; active compounds read low; Q92560;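 active = activity remaining at or below 50% of control, provided the compound also passes the data quality filters; inactive = the rest, including low values that fail the filters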;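 also: 100% = DMSO wells rate and 0% = substrate alone blank rate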
M1 ag: activates the M1 muscarinic receptor; B-score at 10 µM; CHO-M1 cells, Fluo-4 calcium fluorescence, agonist mode; active compounds read high; 3% of 64,000 active; AID 626;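 active = fluorescence rise, raw or as B-score row- and column-corrected plate score, outside the 99.7% band of its plate's samples, either direction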
Ecoli tolC: blocks growth of E. coli BW25113 tolC mutant | OD615 | AID 573 | 2.2% of 65,000 active | growth inhibition, % at 10 µM (by protocol);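 active = growth inhibition at or above a cutoff equal to the mean over every tested compound plus 3 SD, cut at about 60% in these data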;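 also: growth measured after 20 h incubation at 37 °C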
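Signal: optical density read at 615 nm; Assay system: E. coli ΔtolC::kan strain BW25113; Times: 20 h incubation with compound, 37 °C; Dosing: 10 µM final, single dose.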
Ecoli WT expand: growth inhibitors of E. coli BW25113 wild type | OD600 absorbance | 0.15% of 98,000 active | growth inhibition, % at 100 µM;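 active = growth inhibition above about 50% at one test dose, limit read from the data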;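 also: growth measured after 20 h incubation at 37 °C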
* = called active by the depositor; i = inactive; . = no result shown. Shown are actives, neighbours in structure and some others; about 5.1% of the full set was active somewhere.

SMILES | M1 antag | Hsp90 inh | BAP1 block | M1 ag | Ecoli tolC | Ecoli WT expand
Cn1c(=O)n(CCCOc2ccc(Cl)cc2)c2ccccc21 | -0.863 | -3.2 | i | -0.0984 | 62.4* | 9.0
Cc1ccc(CN2CCNC(=O)C2CC(=O)O)cc1 (stereo not given) | 0.983 | 0.1 | i | -0.0303 | -7.7 | 2.0
Cc1ccc(Cn2c(NCCc3ccccc3)nc3c2c(=O)n(C)c(=O)n3C)cc1 | -0.356 | -0.9 | i | -1.08 | -14.7 | -3.0
CC1CCCN(S(=O)(=O)c2ccc(C(=O)Nc3nnc(-c4ccccc4Cl)o3)cc2)C1 (stereo not given) | 0.628 | -3.3 | i | 1.31 | 100.0* | -9.0
O=C(CSC1=NCCS1)N1CCCc2ccccc21 | . | . | i | . | . | .
O=C(O)/C=C/c1ccc(O)c(O)c1 | -0.0329 | 52.9* | i | 0.147 | 6.9 | .
CCCCC1CCC(C(=O)c2ccccc2)CC1 (stereo not given) | . | . | i | . | . | .
COc1cc2c(cc1OC)C(c1ccccc1)N(C(=O)CCl)CC2 (stereo not given) | . | . | . | . | . | 1.0
CCC(c1nnnn1C1CCCCC1)N(Cc1ccco1)Cc1cc2ccc(OC)cc2[nH]c1=O (stereo not given) | -0.0646 | -0.8 | . | -0.00673 | 67.9* | -8.0
CCN(C1CCCCC1)S(=O)(=O)c1ccc(OC)c(C)c1 | -1.3 | -0.7 | i | 1.25 | 91.9* | 5.0
COC(=O)c1ccc(CSc2nc3ccccc3o2)cc1 | 0 | -1.5 | i | -0.926 | 65.3* | 7.0
CC(C)OC(=O)c1nn2c(C(F)(F)F)cc(-c3ccc(Br)o3)nc2c1Br | -0.0099 | -2.3 | i | 9.75* | 6.0 | -9.0
S=C(c1ccc(-c2ccccc2Cl)o1)N1CCOCC1 | 1.08* | -0.5 | i | 0.801 | 36.8 | 5.0
Cn1c(=O)n(CCCOc2ccc(Br)cc2)c2ccccc21 | -0.324 | -2.3 | i | 0.321 | 100.0* | -4.0
COc1ccc(-c2csc(Cc3nnc4n3CCCCC4)n2)cc1 | 2.3* | -0.1 | i | 0.839 | -2.3 | 11.0
COc1ccc(-c2[nH]ncc2-c2ccc3c(c2)OCCO3)c(O)c1 | 0.643 | 0.1 | i | 0.037 | 98.4* | 3.0
CCOC(=O)c1c(-c2ccccc2)csc1NC(=O)C12CC3CCC1(C)C3(C)CO2 (stereo not given) | . | . | i | . | . | .
CSc1cccc(NC(=O)CN(c2cc(C)ccc2C)S(C)(=O)=O)c1 | 1.24* | -2.4 | i | -0.462 | 7.7 | -16.0
COc1ccc(-c2c(C)n([O-])c(C)c(C)[n+]2=O)cc1OC | 0.74 | 0.7 | i | -1.12 | -16.0 | -3.0
COc1ccc2c3c(cccc13)NN=C2C | -0.0779 | 86.5* | i | 0.6 | 0.2 | .
COc1ccccc1NC(=O)c1cc2n(n1)C(C(F)(F)F)CC(c1ccc3c(c1)OCO3)N2 (stereo not given) | 0.803* | -1.1 | . | -0.282 | 47.5 | -6.0
O=C(N1CCN(c2ccccn2)CC1)N1c2ccccc2Sc2ccccc21 | -1.52 | -2.2 | i | 0.279 | 61.9* | -2.0
CCCOc1ccc(C(=O)NNC(=S)NC(C)=O)cc1 | . | . | . | . | . | 88.0*
CCN1CCN(c2ncc(C(=O)N3CCN(c4ccccc4OC)CC3)c3ccccc23)CC1 | -10.1* | -4.7 | i | -1.02 | -10.2 | .
O=C(CC(=O)c1ccccc1O)c1cccc(F)c1 | 0.297 | 1.6 | i | 0.273 | 89.5* | 12.0
SMILES | M1 antag | Hsp90 inh | BAP1 block | M1 ag | Ecoli tolC | Ecoli WT expand
COc1ccc(Cl)cc1NC(=O)c1c(O)c2ccccc2n(C)c1=O | . | . | i | . | . | .
Cc1ccccc1Cn1nc(C)c(NC(=O)c2noc3c2CCc2ccccc2-3)c1C | -0.174 | -2.0 | i | 0.244 | 67.6* | -17.0
O=[N+]([O-])c1cccc(NS(=O)(=O)c2ccccc2)c1 | . | . | i | . | . | .
CCc1ccc(N=Cc2ccc(Br)cc2)cc1 | . | . | i | . | . | .
O=C(NC1CCCC1)c1ccc(CSCc2ccccc2F)o1 | . | . | . | . | . | -5.0
O=C1c2ccccc2C(=O)c2c(Sc3ccccc3)cccc21 | . | . | i | . | . | .
N#Cc1ccc(CSc2nnc(Nc3ccccc3)s2)cc1 | 0.062 | 85.0* | i | -0.223 | 6.1 | -5.0
N#Cc1cccc(N=c2oc3ccc(Br)cc3cc2C(=O)Nc2ccccc2)c1 | . | . | i | . | . | .
Cc1cccc(N2CCN(C(=O)C3CCCN(S(=O)(=O)c4cccc5cccnc45)C3)CC2)c1C (stereo not given) | -0.709 | -5.6 | i | 4.61* | 14.5 | .
N#Cc1nonc1N | . | . | i | . | . | .
COc1ccc(S(=O)(=O)N2Cc3ccccc3CC2C(=O)O)cc1OC (stereo not given) | -0.806 | 0.4 | i | -0.448 | -9.9 | -6.0
O=C(CN1CCN(S(=O)(=O)c2ccc(F)cc2)CC1)Nc1ccc(Cl)c(C(F)(F)F)c1 | 0.0485 | -0.9 | i | -0.00141 | 63.5* | 1.0
CCOC(=O)c1cn(CC)c2cc(N3CCSCC3)c(F)cc2c1=O | -0.305 | -2.2 | i | 0.109 | 100.0* | 32.0
Clc1ccccc1-c1ccc(C=Cc2nc3ccccc3o2)o1 | . | . | i | . | . | .
O=C(c1ccc(F)cc1)N1CCN(C(=O)c2ccco2)CC1 | . | . | i | . | . | .
Cc1ccccc1Cn1nc(C)c(NC(=O)c2noc3c2CC(C(C)(C)C)CC3)c1C (stereo not given) | 1.9 | -1.7 | i | 1.36 | 74.1* | 1.0
CCOC(=O)C1=C(C)NC2=C(C(=O)CCC2)C1c1cc(OC)c(OC)cc1[N+](=O)[O-] (stereo not given) | . | . | i | . | . | .
Cc1ccc(-n2nnnc2SCC(=O)NNC(=O)c2ccco2)cc1C | . | . | . | . | . | 5.0
O=C(C1CCN(S(=O)(=O)c2cccc3cccnc23)CC1)N1CC=C(c2ccccc2)CC1 | -2.03 | -1.4 | i | 4.51* | 14.6 | -4.0
CCn1c(SCC(=O)N2CCc3ccccc32)nc2c(c1=O)SC(C)C2 (stereo not given) | 0.134 | -4.4 | i | -0.00462 | -12.7 | .
C=CCN1CCc2c(cc(O)c(O)c2Cl)C(c2ccccc2)C1 (stereo not given) | . | 76.0* | i | . | . | .
C=C1c2cc(C)ccc2NC(=O)N1c1ccc(C)cc1 | . | . | . | . | . | 7.0
Cc1cccc(C2CN(C)CCc3c2cc(O)c(O)c3Cl)c1 (stereo not given) | . | 69.3* | i | . | . | .
CC1=C(C(=O)OCC(C)C)C(c2cc3c(cc2Br)OCO3)NC(=O)N1C (stereo not given) | 0.625 | -4.6 | i | 1.47 | 66.4* | 6.0
COc1ccc(C2CC(C(F)(F)F)n3nc(C(=O)Nc4sc5c(c4C(N)=O)CCC(C)C5)c(Br)c3N2)cc1 (stereo not given) | . | . | i | . | . | .
SMILES | M1 antag | Hsp90 inh | BAP1 block | M1 ag | Ecoli tolC | Ecoli WT expand
CCOC(=O)c1ccccc1NS(=O)(=O)c1ccc(C)cc1 | . | . | . | . | . | -2.0
Cc1ccc(C(C)C)cc1OCCOCCN1CCCC1 | . | . | . | . | . | 7.0
CCOc1cc(C2Nc3ccc4ccccc4c3C3=C2C(=O)CC(c2ccccc2)C3)ccc1O (stereo not given) | . | . | i | . | . | .
CCOc1ccc(C(=O)Nc2nc(-c3ccccc3)cs2)cc1Cl | . | . | i | . | . | .
CCN(CC)CCOCCOc1cc(C)c(Cl)c(C)c1 | . | . | . | . | . | -2.0
CSC1=Nc2sc3c(c2C2=NCCN12)CCCC3 | -11.2* | -3.9 | i | 0.126 | 1.9 | .
O=C(Nc1nnc(-c2cccs2)o1)c1cccc(C(F)(F)F)c1 | -0.74 | -2.6 | i | 2.81 | 100.0* | 57.0*
